This is a sample that favours compounds with a hit; in the whole collection about 3.7% have one here.
hERG protect – shields human hERG channel from block by proarrhythmic agents; Q12809; CHO-hERG, FluxOR thallium flux, dofetilide IC70 present; activation (rescue from dofetilide block), less the hit threshold, % at 10 µM; actives 0.51% (n = 310,000);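 active means activation above the mean of controls blocked by dofetilide plus 5 SD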;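 further: thallium influx through hERG after potassium depolarization seen as dye fluorescence rise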
Kir21 block – Kir2.1 (mouse) channel inhibition; P35561; actives 0.85% (n = 310,000); AID 1672; B-score at 10 µM; HEK293-Kir2.1, FluxOR thallium flux fluorescence; hits give low values;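 active means fluorescence ratio B-score at or below minus 3 SD of library scores, with starting-brightness B-score within 2 SD, cut at about -4.2 in these data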;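 further: channel flux triggered by added potassium and thallium sulfate stimulus; B-score of peak minus minimum fluorescence over baseline after thallium stimulus; more negative B-score means stronger Kir2.1 block with less thallium influx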
KCNQ1 pot – potentiators or activators of human KCNQ1 potassium channel | CHO-K1 KCNQ1, thallium flux FluxOR fluorescence; hits give high values | B-score at 10 µM | actives 0.35% (n = 310,000);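 active means fluorescence ratio B-score, a plate-corrected score, at least three library SD, with initial intensity B-score within 5 SD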
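assay system = KCNQ1-transfected CHO-K1 cells | medium = assay buffer with matched DMSO | probe or stimulus = depolarizing K+/Tl+ stimulus, K2SO4 and Tl2SO4 each 12.5 mM in 5x stock | dosing = single dose | incubation = dye 90 min, compound 20 min, room temperature | detection = kinetic FluxOR fluorescence, 10 s baseline plus 110 s post-stimulus | evaluation = ratio B score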
KCNK3 block – human KCNK3 channel inhibition, primary screen | B-score at 10 µM | actives 0.84% (n = 340,000) | CHO-KCNK3 thallium flux, FluxOR fluorescence; hits give low values;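 active means B-score under library mean minus 4 SD, starting fluorescence ratio at most library mean plus 5 SD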;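 further: more negative B-score means stronger inhibition of thallium flux through KCNK3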
Target sequence (O14649 whole entry, looked up): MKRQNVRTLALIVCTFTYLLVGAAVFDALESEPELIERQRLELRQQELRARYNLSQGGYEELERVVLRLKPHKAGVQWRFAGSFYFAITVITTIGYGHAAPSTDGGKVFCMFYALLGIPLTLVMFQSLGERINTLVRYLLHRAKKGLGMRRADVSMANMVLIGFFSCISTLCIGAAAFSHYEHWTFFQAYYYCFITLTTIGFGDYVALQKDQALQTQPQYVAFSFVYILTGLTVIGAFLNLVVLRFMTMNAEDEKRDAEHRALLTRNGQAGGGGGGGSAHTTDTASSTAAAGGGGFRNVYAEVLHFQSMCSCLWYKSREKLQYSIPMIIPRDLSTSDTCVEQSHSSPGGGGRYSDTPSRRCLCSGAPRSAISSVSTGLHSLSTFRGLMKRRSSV
KCNK9 block – inhibitors of human KCNK9 two-pore domain potassium channel. actives 1.2% (n = 310,000). HEK293 KCNK9, FluxOR thallium flux fluorescence; hits give low values. B-score at 10 µM;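 active means ratio B-score over 3 SD below the library mean, with starting fluorescence within 5 SD of its mean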;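 further: negative B-score means less thallium flux so channel inhibition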
Target sequence (Q9NPC2 whole entry, looked up, the tested form may be a part): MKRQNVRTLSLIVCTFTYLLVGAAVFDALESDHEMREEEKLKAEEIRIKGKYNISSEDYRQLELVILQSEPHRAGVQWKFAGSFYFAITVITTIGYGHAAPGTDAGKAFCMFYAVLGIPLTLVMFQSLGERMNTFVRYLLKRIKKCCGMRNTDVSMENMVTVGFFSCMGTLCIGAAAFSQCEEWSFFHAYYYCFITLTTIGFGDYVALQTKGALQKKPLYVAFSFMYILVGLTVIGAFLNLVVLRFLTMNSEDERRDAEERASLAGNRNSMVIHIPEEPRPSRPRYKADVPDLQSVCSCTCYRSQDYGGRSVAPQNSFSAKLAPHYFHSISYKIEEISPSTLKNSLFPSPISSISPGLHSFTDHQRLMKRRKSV
KCNQ1 block – inhibitors of human KCNQ1 potassium channel. P51787. CHO-K1 KCNQ1, FluxOR thallium flux fluorescence; hits give high values. B-score at 10 µM. actives 1.3% (n = 310,000). AID 2642;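 active means compounds whose thallium flux B-score, printed positive for inhibition, exceeds three library SD while starting fluorescence stays within three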;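 further: channel opened by potassium depolarization with thallium stimulus after 20 min compound exposure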
KCNK9 block conf – human KCNK9 inhibitor confirmation | shares compounds with KCNK9 block | inhibition, % at 10 µM | HEK293 KCNK9 cells, FluxOR thallium flux fluorescence | actives 43% (n = 4,900);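 active means thallium signal inhibited by more than 5 SD of the compound-free buffer control wells, on both duplicate plates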
Kir2-1 spec – selectivity of KCNK9 modulators against mouse Kir2.1; inhibition, % at 10 µM; Kir2.1 cells, FluxOR thallium flux fluorescence; actives 4% (n = 4,900); AID 492993; shares compounds with KCNK9 block;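 active means thallium signal drop more than 5 SD beyond the mean of the no-compound control wells, seen in both duplicate plates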;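 further: signal is fluorescence rise after thallium addition divided by baseline fluorescence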
HEK293 Tl ctr – second counter-screen for KCNK9 modulators: effect in non-induced cells | shares compounds with KCNK9 block | non-induced KCNK9-HEK293, FluxOR thallium flux | inhibition, % at 10 µM | actives 40% (n = 4,900) | AID 492997;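 active means thallium signal drop beyond 5 SD of the untreated control mean, on both duplicate plates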
Of the large screens only hits and unclear results are named; the others gave an inactive call (follow-up assays come after a bar, where shown); ! = not active in a repeat.

CCOC(=O)C1CCCN(C2=NC(=O)/C(=C/c3ccc(N(C)C)cc3)S2)C1 (stereo not drawn)	KCNK9 block -8.42, KCNQ1 block 8 | KCNK9 block conf 55.5% | Kir2-1 spec inactive | HEK293 Tl ctr 86.0%
Cc1ccc(S(=O)(=O)CCC(=O)OCC(=O)Nc2cc(S(=O)(=O)N3CCOCC3)ccc2C)cc1	none
CCC(C)C(=O)Nc1nc(C)c(-c2csc(Nc3cc(Cl)ccc3OC)n2)s1 (stereo not drawn)	none
CC(C)Cn1c(-c2ccccc2)nc2ccccc2c1=O	none
O=C(NCC1CC1)c1ccc(Nc2nc3ccc(Br)cc3[nH]2)cc1	none
CC1CCC(NC(=O)C2CCN(C(=O)Nc3ccccc3)CC2)CC1 (stereo not drawn)	none (no result: hERG protect, Kir21 block, KCNQ1 pot, KCNK9 block, KCNQ1 block)
CC(=O)Nc1cccc(OCC(=O)Nc2cccc(S(=O)(=O)N3CCCC3)c2)c1	none (no result: hERG protect, Kir21 block, KCNQ1 pot, KCNK9 block, KCNQ1 block)
O=C(NNc1c2ccccc2nc2ccccc12)c1ccccc1O	none
COc1cccc(NC(=O)CN(C)C(=O)COc2ccccc2Cc2ccccc2)c1	none (no result: hERG protect, Kir21 block, KCNQ1 pot, KCNK9 block, KCNQ1 block)
Cc1ccc(C(=O)CC(=O)c2ccccc2C)c(O)c1	none
CC1CCN(CCCn2c(=S)[nH]c3ccccc3c2=O)CC1	none
O=C(CNC(=O)c1nn(Cc2ccccc2)c(=O)c2ccccc12)Nc1ccc(F)c(F)c1F	none (no result: hERG protect, Kir21 block, KCNQ1 pot, KCNK9 block, KCNQ1 block)
Cc1ccc(S(=O)(=O)N2CCOCC2)cc1C(=O)N1CCN(S(=O)(=O)c2ccccc2F)CC1	none (no result: hERG protect, Kir21 block, KCNQ1 pot, KCNK9 block, KCNQ1 block)
COc1ccc(N2CCCn3c2nc2c3c(=O)n(Cc3ccc(C)cc3)c(=O)n2C)c(OC)c1	none | KCNK9 block conf inactive | Kir2-1 spec inactive | HEK293 Tl ctr inactive
COc1cc(CNC2CCCCCC2)cc(OC)c1O	none
N/C(=N\OC(=O)Cc1ccccc1)c1cccnc1	none
Cc1sc2nc(C3CC3)nc(SCC(=O)N3CCc4ccccc4C3)c2c1C	none | KCNK9 block conf inactive | Kir2-1 spec inactive | HEK293 Tl ctr inactive
COC(=O)CSc1nc2c(c(-c3ccco3)c1C#N)CCCC2	none
CCCCCCCCCCOC(=O)Cn1c(COc2ccccc2)[n+](C)c2ccccc21	Kir21 block -13, KCNK9 block -15, KCNQ1 block 8 | KCNK9 block conf 72% | Kir2-1 spec 75% | HEK293 Tl ctr 34%
C#CCn1c(S(=O)(=O)Cc2ccc(F)cc2)nc(-c2ccccc2)c1-c1ccccc1	KCNK9 block -14 | KCNK9 block conf 61% | Kir2-1 spec inactive | HEK293 Tl ctr 31%
CC(C)N(Cc1nc(-c2ccc(Cl)cc2)no1)C(=O)C12CC3CC(CC(C3)C1)C2	none | KCNK9 block conf inactive | Kir2-1 spec inactive | HEK293 Tl ctr inactive
CCOc1ccc(OCC)c(Nc2cc(C)nc3ncnn23)c1	none | KCNK9 block conf inactive | Kir2-1 spec inactive | HEK293 Tl ctr 24%
O=C(CN1CCN(C(=O)C2CCN(C(=O)/C=C/c3ccccc3)CC2)CC1)Nc1ccc(F)cc1	none (no result: hERG protect, Kir21 block, KCNQ1 pot, KCNK9 block, KCNQ1 block)
O=C(Nc1ccccc1)C1=C[C@H](c2csc3ccccc23)C[C@H](OCc2ccc(CO)cc2)O1	KCNK9 block -9.1 | KCNK9 block conf 46% | Kir2-1 spec inactive | HEK293 Tl ctr 36%
Brc1csc(C=Nc2ccc3c(c2)OCCOCCOCCOCCO3)c1	none
Cc1cc(C)c(-c2cc(NC(=O)COC(=O)c3ccc(CO)cc3)n(-c3ccccc3)n2)cc1C	none
COc1cc(/C=N/N2C(=O)c3ccccc3NC2(C)c2cccc([N+](=O)[O-])c2)cc(Br)c1O (stereo not drawn)	KCNK9 block -14 | KCNK9 block conf 56% | Kir2-1 spec inactive | HEK293 Tl ctr 46%
CS(=O)(=O)c1ccc(S(=O)(=O)N2CCC(CO)(CCCc3ccccc3)CC2)cc1	none
COc1cc2c(cc1NC(=S)Nc1cccc3ccccc13)oc1ccccc12	none
CN1C(=O)/C(=C\c2ccccc2OCc2ccccc2)SC1=S	none
CC1CCN(c2c([N+](=O)[O-])c(=O)oc3ccccc23)CC1	none
COC(=O)C1=C(N)Oc2cc(C)n(CC3CCCO3)c(=O)c2C1c1ccc(Cl)c(Cl)c1 (stereo not drawn)	KCNK9 block -9.05 | KCNK9 block conf 35.0% | Kir2-1 spec inactive | HEK293 Tl ctr 52.0%
CSc1cnn(Cc2ccccc2)c(=O)c1SCc1ccccc1	Kir21 block -4.6 | KCNK9 block conf inactive | Kir2-1 spec 40% | HEK293 Tl ctr 44%
O=C(CSc1n[nH]c(-c2ccco2)n1)Nc1ccccc1	none
COc1ccc(C(=O)NC2CCN(C(=O)NCc3ccccc3)CC2)cc1	none
CCc1cccc(CC)c1NC(=O)COC(=O)c1cccc(S(=O)(=O)N2CCc3ccccc3C2)c1	KCNK9 block -9.11 | KCNK9 block conf 56.5% | Kir2-1 spec inactive | HEK293 Tl ctr 34.0%
CCOC(=O)C1CCC(CNCc2ccc(Cl)cc2)CC1 (stereo not drawn)	none
CCOC(=O)c1nc2c(=O)n(C)c(=O)n(C)c2n(C)c1=O	none
CC(C)=C1C2CCC1C1C(=O)N(c3nc(-c4ccccc4)c(C)s3)C(=O)C21 (stereo not drawn)	none
CCCCOC(=O)Cn1c(-c2ccccc2)nc2ccccc2c1=O	KCNK9 block -11 | KCNK9 block conf 56% | Kir2-1 spec inactive | HEK293 Tl ctr 52%
CCOc1ccc(NC(=O)CN(C)C(=O)c2cn(-c3ccccc3)nc2-c2cccs2)cc1OCC	none
CCOc1cc(/C=N/NC(=O)c2ccccc2OCc2ccc(F)cc2)ccc1O	none (no result: hERG protect, Kir21 block, KCNQ1 pot, KCNK9 block, KCNQ1 block)
CC(NC(=O)Cn1nc(C(F)(F)F)c2c1CCC2)c1ccccc1 (stereo not drawn)	none | KCNK9 block conf inactive | Kir2-1 spec inactive | HEK293 Tl ctr 30.5%
CSc1ccc(CNCC2CCCO2)cc1 (stereo not drawn)	none
CCOC(=O)c1c(NC(=O)CSc2nnc(-c3c[nH]c4ccccc34)n2CCOC)sc2c1CCCCC2	none
CN(c1ccc(F)cc1)S(=O)(=O)c1ccc(Cl)c(C(=O)NCC2(N3CCOCC3)CCCCC2)c1	none (no result: hERG protect, Kir21 block, KCNQ1 pot, KCNK9 block, KCNQ1 block)
CCn1c(C)cc2c(c1=O)C(c1ccccc1)C(C(=O)OC)=C(N)O2 (stereo not drawn)	none
COc1ccc2cc(C#N)c(N3CCN(C(=O)c4ccccc4C)CC3)nc2c1	none | KCNK9 block conf inactive | Kir2-1 spec inactive | HEK293 Tl ctr inactive
COc1ccc(C(=O)/C=C/c2ccc(OCc3ccccc3)cc2)cc1CSCC(=O)O	none

Assay outcomes (PubChem BioAssay)
